Columns and labels:
[1] = target: 5-hydroxytryptamine receptor 6 (Homo sapiens, UniProt P50406); experiment: Displacement of [3H]LSD from human recombinant 5HT6 receptor expressed in HEK293 cells; assay type: cell-based
Outline: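 Competition binding against [3H]LSD, run at 37 °C on HEK293 cells expressing recombinant human 5-HT6 receptor. Affinity is expressed as pKi, with standard deviation of the pKi estimates 0.05–0.3.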

hERG (KCNH2) [2] = target: T1, hERG (KCNH2) (Homo sapiens, UniProt Q12809); experiment: Inhibition of hERG current at 1 uM by patch clamp electrophysiology assay; assay type: toxicity
T1 sequence (Q12809 whole entry): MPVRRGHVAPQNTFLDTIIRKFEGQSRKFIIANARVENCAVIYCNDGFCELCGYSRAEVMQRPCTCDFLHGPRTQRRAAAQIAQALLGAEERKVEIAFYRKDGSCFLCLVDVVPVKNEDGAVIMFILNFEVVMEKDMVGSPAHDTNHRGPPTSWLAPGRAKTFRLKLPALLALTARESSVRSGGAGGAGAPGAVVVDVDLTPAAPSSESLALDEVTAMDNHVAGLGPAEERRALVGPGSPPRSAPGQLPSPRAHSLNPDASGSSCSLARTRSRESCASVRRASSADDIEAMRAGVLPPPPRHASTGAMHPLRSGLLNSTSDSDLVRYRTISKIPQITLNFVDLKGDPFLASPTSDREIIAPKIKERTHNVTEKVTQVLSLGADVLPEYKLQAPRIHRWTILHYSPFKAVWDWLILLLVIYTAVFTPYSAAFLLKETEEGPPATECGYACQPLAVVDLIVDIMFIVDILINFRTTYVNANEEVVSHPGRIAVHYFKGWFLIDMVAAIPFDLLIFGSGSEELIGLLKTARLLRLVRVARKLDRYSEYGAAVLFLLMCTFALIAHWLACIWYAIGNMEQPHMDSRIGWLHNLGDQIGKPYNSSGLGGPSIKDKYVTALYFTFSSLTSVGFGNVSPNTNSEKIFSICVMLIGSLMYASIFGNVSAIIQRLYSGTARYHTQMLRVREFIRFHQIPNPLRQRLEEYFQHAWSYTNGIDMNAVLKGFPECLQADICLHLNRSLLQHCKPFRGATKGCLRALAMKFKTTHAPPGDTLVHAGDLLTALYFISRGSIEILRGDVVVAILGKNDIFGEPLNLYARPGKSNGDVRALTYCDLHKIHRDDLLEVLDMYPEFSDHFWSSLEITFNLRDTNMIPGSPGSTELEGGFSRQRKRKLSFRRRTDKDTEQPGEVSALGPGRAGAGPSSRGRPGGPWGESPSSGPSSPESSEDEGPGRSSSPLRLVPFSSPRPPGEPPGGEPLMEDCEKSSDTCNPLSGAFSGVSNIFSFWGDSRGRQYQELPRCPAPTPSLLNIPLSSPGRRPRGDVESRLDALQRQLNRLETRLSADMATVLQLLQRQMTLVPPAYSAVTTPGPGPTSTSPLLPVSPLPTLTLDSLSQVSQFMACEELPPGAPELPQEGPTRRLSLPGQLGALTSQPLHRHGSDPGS
Outline: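 Conventional patch-clamp electrophysiology measuring inhibition of hERG outward current at a single test concentration. Baseline set to 0%; mean with SEM from n = 2 cells.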

[3] = Ratio of drug level in brain to plasma in rat at 2 mg/kg, iv after 1 hr; assay type: ADME, organism-based; design: dose 2 mg/kg, route intravenous
Outline: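 Rats received a single intravenous 2 mg/kg dose. At 1 h post-dose, drug levels in whole brain homogenate and plasma were quantified by HPLC–MS/MS, and the brain-to-plasma ratio was calculated.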

hERG (KCNH2) [4] = target: T1, hERG (KCNH2); experiment: Inhibition of hERG current by patch clamp electrophysiology assay; assay type: toxicity

Chain of 5-hydroxytryptamine receptor 6 (P50406 whole entry): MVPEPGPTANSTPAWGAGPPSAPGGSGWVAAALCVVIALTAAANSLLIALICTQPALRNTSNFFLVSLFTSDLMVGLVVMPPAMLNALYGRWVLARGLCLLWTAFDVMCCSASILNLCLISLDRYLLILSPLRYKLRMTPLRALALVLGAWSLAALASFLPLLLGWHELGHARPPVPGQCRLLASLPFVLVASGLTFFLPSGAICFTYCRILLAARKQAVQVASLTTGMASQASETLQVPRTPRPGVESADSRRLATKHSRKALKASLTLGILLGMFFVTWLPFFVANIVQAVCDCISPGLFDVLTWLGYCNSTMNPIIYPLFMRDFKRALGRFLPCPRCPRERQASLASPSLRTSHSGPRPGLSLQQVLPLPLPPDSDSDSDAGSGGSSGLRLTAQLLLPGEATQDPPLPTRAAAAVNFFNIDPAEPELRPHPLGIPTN

Row | Ki [1] [nM] | SMILES | inhibition at 1 µM (hERG (KCNH2) [2]) [%] | Kp at 1 h [3] | IC20 (hERG (KCNH2) [4]) [nM]
1 | 200 | CS(=O)(=O)Nc1cccc(S(=O)(=O)N2CCOc3c(N4CCNCC4)cccc32)c1 | – | – | –
2 | 316 | CS(=O)(=O)c1ccccc1S(=O)(=O)N1CCOc2c(N3CCNCC3)cccc21 | – | – | –
3 | 0.631 | O=S(=O)(c1cccc2cccnc12)N1CCOc2c(N3CCNCC3)cc(Cl)cc21 | – | – | –
4 | 2 | Cc1cc(N2CCNCC2)c2c(c1)N(S(=O)(=O)c1ccccc1C#N)CCO2 | 14.2 | – | –
5 | 7.94 | CC(C)(C)c1cc(N2CCNCC2)c2c(c1)N(S(=O)(=O)c1ccccc1F)CCO2 | – | – | –
6 | 0.316 | CC1(C)CN(S(=O)(=O)c2ccccc2F)c2cccc(N3CCNCC3)c2O1 | – | – | –
7 | 631 | Nc1cccc2c1OCCN2S(=O)(=O)c1ccccc1F | – | – | –
8 | 39.8 | Cc1cc(N2CC(C)NC(C)C2)c2c(c1)N(S(=O)(=O)c1ccc(Cl)cc1)CCO2 (stereo not given) | – | – | –
9 | 3.98 | CC1(C)CN(S(=O)(=O)c2ccccc2)c2cc(F)cc(C3CCNCC3)c2O1 | – | – | –
10 | 126 | CN(C)CCNc1cccc2c1OC(C)(C)CN2S(=O)(=O)c1cccc(F)c1 | – | – | –
11 | 0.158 | COc1cc(N2CCNCC2)c2c(c1)N(S(=O)(=O)c1ccccc1F)CCO2 | – | – | –
12 | 0.631 | O=S(=O)(c1ccccc1F)N1CC2(CCC2)Oc2c(N3CCNCC3)cccc21 | – | – | –
13 | 3.98 | O=S(=O)(c1ccccc1)N1CCOc2c(N3CCCNCC3)cc(Cl)cc21 | – | – | –
14 | 0.794 | O=S(=O)(c1cccc2ccccc12)N1CCOc2c(N3CCNCC3)cc(Cl)cc21 | – | – | –
15 | 5.01 | CC1(C)CN(S(=O)(=O)c2cccc(F)c2)c2cc(F)cc(C3CCNCC3)c2O1 | – | – | –

Further lines, the molecule ahead of its results:

Row | SMILES | Ki [1] [nM] | inhibition at 1 µM (hERG (KCNH2) [2]) [%] | Kp at 1 h [3] | IC20 (hERG (KCNH2) [4]) [nM]
16 | O=S(=O)(c1ccccc1)N1CCOc2c(N3CCNCC3)cccc21 | 12.6 | – | – | –
17 | O=S(=O)(c1ccccc1F)N1CCOc2c(N3CCNCC3)cccc21 | – | 9.9 | 1.8 | 2200
18 | O=S(=O)(c1cccc(Cl)c1)N1CCOc2c(N3CCNCC3)cccc21 | 2 | – | 1.4 | –
19 | O=S(=O)(c1cccc(F)c1)N1CCOc2c(N3CCNCC3)cccc21 | 10 | – | – | –
20 | Cc1cc(N2CCNCC2)c2c(c1)N(S(=O)(=O)c1ccccc1F)CCO2 | 0.398 | 26.5 | – | –
21 | O=S(=O)(c1ccccc1F)N1CCOc2c(N3CCNCC3)cc(F)cc21 | 0.631 | 26 | – | –
22 | O=S(=O)(c1ccccc1F)N1CCOc2c(N3CCNCC3)cc(Cl)cc21 | 0.398 | 45.2 | 2.7 | –
23 | COc1cc(N2CCNCC2)c2c(c1)N(S(=O)(=O)c1ccccc1)CCO2 | 0.398 | 34 | 0.8 | –
24 | Nc1ccc(S(=O)(=O)N2CCOc3c(N4CCNCC4)cc(F)cc32)cc1 | 1.26 | – | – | –
25 | Cc1cc(N2CCNCC2)c2c(c1)N(S(=O)(=O)c1ccccc1)CCO2 | 2.51 | 23.2 | 1 | –
26 | O=S(=O)(c1ccccc1Cl)N1CCOc2c(N3CCNCC3)cccc21 | 3.16 | 28.2 | 1.6 | –
